Test results: ChEMBL document CHEMBL1135583, “Activity of bisphosphonates against Trypanosoma brucei rhodesiense” (J Med Chem, 2002)

How the values were obtained:
[1] = Therapeutic index measured as the ratio of LD50 (KB cells) to IC50 (T.b. rhodesiense); type: cell-based; conditions: trypanosoma brucei rhodesiense, KB cells versus T. b. rhodesiense; read-out: TI
Procedure, shortened: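 KB cell growth inhibition measured by Alamar blue to give LD50, the dose lethal to 50% of cells; highest level tested 300 μg/mL. Index computed as LD50 (KB cells) / IC50 (T. b. rhodesiense).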

[2] = 50% lethal dose for inhibition of KB cells growth; type: cell-based; conditions: human, read-out: LD50 (the source's name)
Procedure, shortened: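 KB cell line growth measured over a dose-response series by the Alamar blue method. The LD50 is the concentration lethal to 50% of KB cells. The highest level tested was 300 μg/mL; ">" means no inhibition at that level.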

[3] = system: Trypanosoma brucei rhodesiense; experiment: In vitro growth inhibition of bloodstream-form Trypanosoma brucei rhodesiense Trypomastigotes; type: functional, organism-based
Procedure, shortened: (§1)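 Bloodstream-form T. b. rhodesiense trypomastigotes, strain STIB 900, grown in vitro with the bisphosphonate. IC50 taken as the drug concentration that cuts parasite proliferation by 50%.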

[4] = system: Trypanosoma brucei rhodesiense; experiment: Predicted pIC50 against Trypomastigotes Brucei rhodesiense.; type: functional, organism-based
Procedure, shortened: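 QSAR prediction from a bisphosphonate training set. Structures geometry-optimized by steepest-descent, conjugate-gradient and Newton–Raphson minimization with no internal constraints. Each molecule aligned by rms fit of its P–C–P backbone to the lowest-energy conformer of the template. Models validated by leave-one-out cross-validation.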

[5] = system: Trypanosoma brucei rhodesiense; experiment: Log IC50 brucei Trypomastigotes; type: functional, organism-based; procedure, shortened: as §1
[6] = system: Trypanosoma brucei rhodesiense; experiment: Percent inhibition of Trypanosoma brucei rhodesiense at 9.27 uM of risedronate along with GPP; type: functional
[7] = system: Trypanosoma brucei rhodesiense; experiment: In vitro growth inhibition of Trypanosoma brucei rhodesiense (risedronate + GPP); type: functional, organism-based
[8] = system: Trypanosoma brucei rhodesiense; experiment: Percent inhibition of Trypanosoma brucei rhodesiense at 3.09 uM of risedronate along with GPP; type: functional
Procedure, shortened: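 Rescue assay with bloodstream-form trypomastigotes (strain STIB900) seeded at 1 × 10^5/mL in HMI-18 medium with 20% HIFCS. Bisphosphonate was given as three-fold serial dilutions from 83.5 μM, in triplicate. Geranyl pyrophosphate was added at a final 12.5 μg/mL. Plates were incubated for 72 h at 37 °C in 5% CO2-air, then Alamar Blue was added for 4 h and fluorescence read at 530/585 nm.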

[9] = system: Trypanosoma brucei rhodesiense; experiment: Percent inhibition of Trypanosoma brucei rhodesiense at 27.85 uM of risedronate along with GPP; type: functional
[10] = system: Trypanosoma brucei rhodesiense; experiment: Percent inhibition of Trypanosoma brucei rhodesiense at 1.03 uM of risedronate along with GPP; type: functional
[11] = system: Trypanosoma brucei rhodesiense; experiment: Percent inhibition of Trypanosoma brucei rhodesiense at 83.54 uM of risedronate along with GPP; type: functional
[12] = system: Trypanosoma brucei rhodesiense; experiment: In vitro rescue of growth inhibition of Trypanosoma brucei rhodesiense [risedronate + farnesol(12.5 ug/mL)]; type: functional, organism-based
[13] = system: Trypanosoma brucei rhodesiense; experiment: In vitro rescue of growth inhibition of Trypanosoma uM of risedronate along with farnesol (12.5 ug/mL); type: functional
[14] = system: Trypanosoma brucei rhodesiense; experiment: In vitro growth inhibition of Trypanosoma brucei rhodesiense (risedronate + FPP); type: functional, organism-based
[15] = system: Trypanosoma brucei rhodesiense; experiment: Percent inhibition of Trypanosoma brucei rhodesiense at 9.27 uM of risedronate along with FPP; type: functional
[16] = system: Trypanosoma brucei rhodesiense; experiment: Percent inhibition of Trypanosoma brucei rhodesiense at 83.54 uM of risedronate along with FPP; type: functional
[17] = system: Trypanosoma brucei rhodesiense; experiment: Percent inhibition of Trypanosoma brucei rhodesiense at 27.85 uM of risedronate along with FPP; type: functional
[18] = system: Trypanosoma brucei rhodesiense; experiment: (§2) In vitro rescue of growth inhibition of Trypanosoma uM of compound; type: functional
[19] = system: Trypanosoma brucei rhodesiense; experiment: as §2; type: functional; remark: listed apart in the source
[20] = system: Trypanosoma brucei rhodesiense; experiment: as §2; type: functional; remark: listed apart in the source
[21] = system: Trypanosoma brucei rhodesiense; experiment: 50% inhibitory concentration against Trypanosoma brucei rhodesiense; type: functional, organism-based; procedure, shortened: as §1
[22] = system: Trypanosoma brucei rhodesiense; experiment: as §2; type: functional; remark: listed apart in the source
[23] = system: Trypanosoma brucei rhodesiense; experiment: as §2; type: functional; remark: listed apart in the source
[24] = system: Trypanosoma brucei rhodesiense; experiment: as §2; type: functional; remark: listed apart in the source

SMILES | selectivity ratio [1] | CC50 [2] [µM] | IC50 [3] [µM] | IC50 [4] [µM] | also measured
O=P(O)(O)C(Nc1ccc(Br)cn1)P(=O)(O)O | 2 | 87 | 39.5 | 39.8 | 
O=P(O)(O)C(O)(CCc1cccnc1)P(=O)(O)O | > 473 | > 804 | 1.7 | 1.7 | 
CCCCCCCCCCC(O)(P(=O)(O)O)P(=O)(O)O | > 101 | > 806 | 8 |  | IC50 [5]: 7.94 µM
CCCCC(O)(P(=O)(O)O)P(=O)(O)O | > 10 | > 1040 |  | 100 | 
CCCCCC(O)(P(=O)(O)O)P(=O)(O)O | > 16 | > 993 |  | 63.1 | 
O=P(O)(O)C(O)(Cc1c[nH]cn1)P(=O)(O)O | 5 | 41 |  | 8.51 | 
CC(C)=CCC/C(C)=C/COP(=O)(O)OP(=O)(O)O.O=P(O)(O)C(O)(Cc1cccnc1)P(=O)(O)O |  |  |  |  | Inhibition [6]: 83.7%; IC50 [7]: 3.71 µM; Inhibition [8]: 44.59%; Inhibition [9]: 100%; Inhibition [10]: 0%; Inhibition [11]: 100%
CCCCCCCCCCCC(O)(P(=O)(O)O)P(=O)(O)O | 246 | 492 | 2 |  | IC50 [5]: 2 µM
Nc1ccc(CC(O)(P(=O)(O)O)P(=O)(O)O)cc1 | 5 | 218 |  | 39.8 | 
O=P(O)(O)C(O)(Cc1ccccn1)P(=O)(O)O | 63 | 13.9 |  | 0.219 | 
CCCC(O)(P(=O)(O)O)P(=O)(O)O | > 11 | > 967 |  | 91.2 | 
CCCCCCCCCC(O)(P(=O)(O)O)P(=O)(O)O | > 38 | > 775 | 20.5 |  | IC50 [5]: 20.4 µM
O=P(O)(O)C(Nc1ccc(Cl)cn1)P(=O)(O)O | > 19 | > 992 | 53.3 | 53.7 | 
Cc1cccnc1NC(P(=O)(O)O)P(=O)(O)O | 267 | 187 | 0.7 | 0.708 | 
CC(N)CC(O)(P(=O)(O)O)P(=O)(O)O (stereo unspecified) | 125 | 977 | 7.8 | 7.76 | 
O=P(O)(O)C(O)(CSc1ccncc1)P(=O)(O)O | > 38 | > 746 |  | 20 | 
Cc1ccnc(NC(P(=O)(O)O)P(=O)(O)O)c1 | 208 | 127 | 0.61 | 0.617 | 
O=P(O)(O)C(O)(Cc1ccccc1)P(=O)(O)O | > 44 | > 931 |  | 21.4 | 
CC(C)=CCC/C(C)=C/CC/C(C)=C/CO.O=P(O)(O)C(O)(Cc1cccnc1)P(=O)(O)O |  |  |  |  | IC50 [12]: > 83.5 µM; Inhibition [13]: 0%
CC(C)=CCC/C(C)=C/CC/C(C)=C/COP(=O)(O)OP(=O)(O)O.O=P(O)(O)C(O)(Cc1cccnc1)P(=O)(O)O |  |  |  |  | IC50 [14]: 66.8 µM; Inhibition [15]: 0%; Inhibition [16]: 64.24%; Inhibition [17]: 25.4%
O=P(O)(O)C(NC1CCCCC1)P(=O)(O)O [(CYCLOHEXYLAMINO)METHYLENEDIPHOSPHONIC ACID] | 13 | 271 | 20.9 | 20.9 | 
CCN(CC)C(P(=O)(O)O)P(=O)(O)O [(DIETHYLAMINO)METHYLENEDIPHOSPHONIC ACID] | 24 | 809 | 34.4 | 34.7 | 
CC(C)CCNC(P(=O)(O)O)P(=O)(O)O [(ISOPENTYLAMINO)METHYLENEDIPHOSPHONIC ACID] | > 11 | > 1150 | 102 | 102 | 
CCCCCCCCNC(P(=O)(O)O)P(=O)(O)O [(OCTYLAMINO)METHYLENEDIPHOSPHONIC ACID] | 39 | 66.8 | 1.7 |  | IC50 [5]: 1.7 µM
CCCCCNC(P(=O)(O)O)P(=O)(O)O [(PENTYLAMINO)METHYLENEDIPHOSPHONIC ACID] | > 23 | > 1150 | 50.6 | 50.1 | 
CCCCCN(C)CCC(O)(P(=O)(O)O)P(=O)(O)O [IBANDRONIC ACID] | 10 | 10.1 | 0.96 | 0.955 | 
NCCCCCC(O)(P(=O)(O)O)P(=O)(O)O [NERIDRONIC ACID] | 21 | 680 |  |  | IC50 [5]: 31.6 µM
CN(C)CCC(O)(P(=O)(O)O)P(=O)(O)O [OLPADRONIC ACID] | > 195 | > 1050 |  | 5.37 | 
NCCC(O)(P(=O)(O)O)P(=O)(O)O [PAMIDRONIC ACID] | < 2 | 156 | > 100 |  | IC50 [5]: > 100 µM
O=P(O)(O)C(O)(Cc1cccnc1)P(=O)(O)O [RISEDRONIC ACID] | 29 | 249 |  | 8.51 | Inhibition [18]: 100%; Inhibition [19]: 23.49%; Inhibition [20]: 100%; IC50 [21]: 4.12 µM; Inhibition [22]: 0%; Inhibition [23]: 19.3%; Inhibition [24]: 86.49%
